Source: ChEMBL document CHEMBL1921783, “Hypoxia activated prodrugs of a 9-aza-anthrapyrazole derivative that has promising anticancer activity” (J Med Chem, 2011)
Structures can show the parent of a compound that is named as a salt. Calls of active or inactive are those of the source. The calls are words filed in the database; no cut-off is given here.

Columns and labels:
MCF7 [1] = test: Cytotoxicity against doxorubicin-sensitive human MCF7 cells under oxic condition assessed as growth inhibition after 74 hrs by sulforhodamine B assay; format: functional, cell-based; conditions: MCF7, 74 h
Method in brief: (§1)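 Cells grown in 96-well plates for 74 h across a range of test concentrations; growth measured by sulforhodamine B staining and IC50 taken as 50% inhibition of growth. Hypoxic arm held in an anaerobic chamber flushed with 95% N2/5% CO2; oxic arm in oxygen-rich conditions.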

MCF7 [2] = test: Cytotoxicity against doxorubicin-resistant human MCF7 cells under hypoxic condition assessed as growth inhibition after 74 hrs by sulforhodamine B assay; format: functional, cell-based; conditions: MCF7, 74 h; method in brief: as §1
LoVo [3] = test: Cytotoxicity against human LoVo cells under oxic condition assessed as growth inhibition after 74 hrs by sulforhodamine B assay; format: functional, cell-based; method in brief: as §1
MCF7 [4] = test: Cytotoxicity against doxorubicin-sensitive human MCF7 cells under hypoxic condition assessed as growth inhibition after 74 hrs by sulforhodamine B assay; format: functional, cell-based; conditions: MCF7, 74 h; method in brief: as §1
MCF7 [5] = test: Cytotoxicity against doxorubicin-resistant human MCF7 cells under oxic condition assessed as growth inhibition after 74 hrs by sulforhodamine B assay; format: functional, cell-based; conditions: MCF7, 74 h; method in brief: as §1
LoVo [6] = test: Cytotoxicity against human LoVo cells under hypoxic condition assessed as growth inhibition after 74 hrs by sulforhodamine B assay; format: functional, cell-based; method in brief: as §1
Nucleic Acid [7] = test: Displacement of ethidium bromide from DNA by fluorometric analysis; format: nucleic-acid assay
Method in brief: (§2)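 Fluorescence read-out of ethidium bromide displacement from DNA; IC50 is concentration reducing ethidium bromide binding by 50%; tested up to 50 μM.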

[8] = molecular target: DNA topoisomerase 2-alpha (Homo sapiens) (UniProt P11388); test: Inhibition of DNA topoisomerase 2-mediated DNA fragmentation at 10 uM by gel electrophoresis analysis
Method in brief: (§3)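 Topo II incubated with DNA and compound; products resolved by gel electrophoresis, with intact DNA as a single band and Topo II fragmentation giving multiple bands.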

[9] = molecular target: DNA topoisomerase 2-alpha (Homo sapiens) (UniProt P11388); test: Inhibition of DNA topoisomerase 2-mediated DNA fragmentation at 10 uM pretreated with 1% O2 for 2 hrs measured by gel electrophoresis analysis
Method in brief: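 Before the Topo II assay, compound incubated with rat liver S-9 fraction in 1% O2 or normal air for 2 h at 37 °C. Proteins were precipitated with ethanol and the sample centrifuged; the supernatant was then tested for inhibition of Topo II DNA fragmentation by gel electrophoresis.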

Nucleic Acid [10] = test: Binding affinity to DNA assessed as increase in hypochromicity by UV-spectroscopic analysis without compound pretreatment with CYP450; format: nucleic-acid assay
Method in brief: (§4)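 UV absorbance scans of compound recorded with sequentially increasing DNA concentrations; binding judged from hypochromicity and bathochromic shift. CYP450 pretreatment where applicable: incubation with rat liver S-9 fraction in 1% O2, 2 h, 37 °C, proteins precipitated with ethanol, supernatant after centrifugation used.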

Nucleic Acid [11] = test: Displacement of ethidium bromide from DNA at 50 uM by fluorometric analysis; format: nucleic-acid assay; method in brief: as §2
[12] = molecular target: DNA topoisomerase 2-alpha (Homo sapiens) (UniProt P11388); test: Inhibition of DNA topoisomerase 2-mediated DNA fragmentation at 50 uM by gel electrophoresis analysis; method in brief: as §3
Nucleic Acid [13] = test: Binding affinity to DNA assessed as increase in hypochromicity by UV-spectroscopic analysis with compound pretreatment with CYP450; format: nucleic-acid assay; method in brief: as §4
Nucleic Acid [14] = test: Binding affinity to DNA assessed as bathochromic shift by UV-spectroscopic analysis with compound pretreatment with CYP450; format: nucleic-acid assay; method in brief: as §4

Sequence of DNA topoisomerase 2-alpha (Homo sapiens) (P11388 whole entry, the tested form may be a part): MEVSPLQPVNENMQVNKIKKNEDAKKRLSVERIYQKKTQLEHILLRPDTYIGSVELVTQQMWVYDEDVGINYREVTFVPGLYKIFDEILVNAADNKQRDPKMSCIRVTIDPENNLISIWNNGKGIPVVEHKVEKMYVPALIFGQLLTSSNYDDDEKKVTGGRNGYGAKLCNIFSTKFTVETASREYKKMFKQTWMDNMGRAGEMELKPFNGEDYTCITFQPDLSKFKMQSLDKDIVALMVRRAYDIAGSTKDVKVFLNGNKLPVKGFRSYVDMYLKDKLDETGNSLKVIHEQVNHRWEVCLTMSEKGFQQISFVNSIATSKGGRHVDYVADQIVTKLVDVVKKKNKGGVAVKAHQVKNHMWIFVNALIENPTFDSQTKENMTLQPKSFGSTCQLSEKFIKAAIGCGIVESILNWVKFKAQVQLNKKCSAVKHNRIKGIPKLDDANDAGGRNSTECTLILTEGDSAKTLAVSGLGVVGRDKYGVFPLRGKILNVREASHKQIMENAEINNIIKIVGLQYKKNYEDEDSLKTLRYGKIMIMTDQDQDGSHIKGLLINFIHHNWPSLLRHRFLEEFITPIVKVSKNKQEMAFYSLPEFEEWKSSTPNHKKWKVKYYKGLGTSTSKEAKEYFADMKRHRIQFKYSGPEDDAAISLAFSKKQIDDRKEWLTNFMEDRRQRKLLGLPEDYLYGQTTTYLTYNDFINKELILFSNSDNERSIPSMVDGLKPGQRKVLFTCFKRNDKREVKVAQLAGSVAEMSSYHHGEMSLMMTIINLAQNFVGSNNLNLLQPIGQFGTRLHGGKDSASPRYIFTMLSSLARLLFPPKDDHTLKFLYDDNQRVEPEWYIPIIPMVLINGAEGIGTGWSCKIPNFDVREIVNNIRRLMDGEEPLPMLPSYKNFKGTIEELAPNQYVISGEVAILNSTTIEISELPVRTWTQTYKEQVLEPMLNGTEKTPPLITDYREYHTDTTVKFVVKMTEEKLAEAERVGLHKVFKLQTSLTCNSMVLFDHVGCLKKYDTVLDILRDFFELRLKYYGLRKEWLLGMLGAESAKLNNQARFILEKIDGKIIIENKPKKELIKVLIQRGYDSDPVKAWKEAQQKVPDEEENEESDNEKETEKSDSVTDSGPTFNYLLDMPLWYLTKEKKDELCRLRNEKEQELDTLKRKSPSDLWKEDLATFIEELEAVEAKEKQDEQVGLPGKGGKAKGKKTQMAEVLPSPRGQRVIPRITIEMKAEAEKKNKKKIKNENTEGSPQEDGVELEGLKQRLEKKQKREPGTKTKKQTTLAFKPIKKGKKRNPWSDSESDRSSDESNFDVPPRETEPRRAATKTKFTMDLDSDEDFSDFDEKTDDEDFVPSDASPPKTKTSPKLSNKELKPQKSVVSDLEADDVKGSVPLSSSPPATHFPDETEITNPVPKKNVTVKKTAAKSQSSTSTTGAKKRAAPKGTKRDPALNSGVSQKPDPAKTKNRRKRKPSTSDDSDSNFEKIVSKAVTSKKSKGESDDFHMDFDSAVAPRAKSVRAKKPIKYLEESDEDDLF

## O=C1c2c(O)ccc(O)c2C(=O)c2c(NCCNCCO)ccc(NCCNCCO)c21 [MITOXANTRONE HYDROCHLORIDE]
MCF7 [1]
  IC50: 0.1 µM
MCF7 [2]
  IC50: > 10 µM
LoVo [3]
  IC50: 0.1 µM
MCF7 [4]
  IC50: 1 µM
MCF7 [5]
  IC50: 4.7 µM
LoVo [6]
  IC50: 0.9 µM
Nucleic Acid [7]
  IC50: 4.5 µM

## CN(C)CCNc1ccc2c3c(nn2CCN(C)C)-c2cnccc2C(=O)c13
MCF7 [1]
  IC50: 0.9 µM
MCF7 [2]
  IC50: 1.2 µM
LoVo [3]
  IC50: 1.3 µM
[8]
  inhibition: Active
MCF7 [4]
  IC50: 4 µM
MCF7 [5]
  IC50: 1 µM
[9]
  inhibition: Active
LoVo [6]
  IC50: 3.3 µM
Nucleic Acid [7]
  IC50: 6.8 µM

## C[N+](C)([O-])CCNc1ccc2c3c(nn2CC[N+](C)(C)[O-])-c2cnccc2C(=O)c13
Nucleic Acid [10]
  Activity: inactive
Nucleic Acid [11]
  Activity: inactive
MCF7 [1]
  IC50: > 25 µM
MCF7 [2]
  IC50: 1.3 µM
LoVo [3]
  IC50: > 25 µM
[12]
  inhibition: inactive
Nucleic Acid [13]
  Activity: Active
MCF7 [4]
  IC50: 5 µM
MCF7 [5]
  IC50: > 25 µM
[9]
  inhibition: Active
LoVo [6]
  IC50: 1.5 µM
Nucleic Acid [14]
  Activity: Active
